How the values were obtained:
HCT-15 = assay: Antitumor activity against human HCT15 cells after 24 hrs by MTT assay; format: functional, cell-based; conditions: HCT-15, 24 h
In short: (§1)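 Seeded at 5.0 × 10⁴ cells/mL and cultured 24 h, then exposed 24 h to serial dilutions made from a DMSO solution. MTT (5 mg/mL) added for 4 h, formazan dissolved in DMSO, A570 read. IC50 taken by linear regression of concentration-response curves; mean of at least three independent experiments.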

CNE = assay: Antitumor activity against human CNE cells after 24 hrs by MTT assay; format: functional, cell-based; in short: as §1
MDA-MB-231 = assay: Antitumor activity against human MDA-MB-231 cells after 24 hrs by MTT assay; format: functional, cell-based; conditions: MDA-MB-231, 24 h; in short: as §1
L929 = assay: Cytotoxicity against mouse L929 cells after 24 hrs by MTT assay; format: cell-based; conditions: L929, 24 h; in short: as §1
MCF7 = assay: Antitumor activity against human MCF7 cells after 24 hrs by MTT assay; format: functional, cell-based; conditions: MCF7, 24 h; in short: as §1
[1] = Cytotoxicity against human HSF cells after 24 hrs by MTT assay; format: cell-based; in short: as §1
K562 = assay: Antitumor activity against human K562 cells after 24 hrs by MTT assay; format: functional, cell-based; conditions: K562, 24 h; in short: as §1
Mus musculus = assay: Toxicity in KM mouse harboring mouse S180 cells xenograft assessed as body weight change at 25 mg/kg, ip administered qd for 9 days measured on 10th day (reference value: +39.1%); format: organism-based, CCRF S-180; design: dose 25 mg/kg, route intraperitoneal; conditions: in vivo, 216 h
In short: (§2)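 S-180 sarcoma cells (2 × 10⁶ in 0.2 ml saline) injected subcutaneously at the femur of male SPF KM mice, seven weeks old, 18–22 g; groups of 10. Dosing began 24 h later, i.p. once daily for 9 days, in 0.5% DMSO/1% Tween 80 diluted with saline; controls received vehicle. Body weight followed; tumors excised and weighed on day 10. Inhibition = (control − treated mean tumor weight)/control × 100%.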

CCRF S-180 [2] = assay: Antitumor activity against mouse S180 cells xenografted in KM mouse assessed as decrease in tumor weight at 25 mg/kg, ip administered qd for 9 days measured on 10th day (reference value: 2.07+/- 0.42g); format: functional; conditions: route intraperitoneal; in short: as §2
CCRF S-180 [3] = assay: Antitumor activity against mouse S180 cells xenografted in KM mouse assessed as tumor weight inhibition rate at 25 mg/kg, ip administered qd for 9 days measured on 10th day; format: functional; conditions: CCRF S-180, ip, 216 h, route intraperitoneal; in short: as §2

| SMILES | IC50 (MDA-MB-231) | IC50 (MCF7) | IC50 [1] | other results |
| --- | --- | --- | --- | --- |
| COc1ccc(OC)c2c1C(=O)C=C([C@@H](CC=C(C)C)OC(C)=O)C2=O | 7.2 µM | – | – | IC50 (HCT-15): 29.6 µM; IC50 (CNE): 23.1 µM; IC50 (L929): > 100 µM |
| COc1cc([C@@H](CC=C(C)C)OC(=O)c2ccoc2)c(OC)c2c1C(=O)C=CC2=O | 0.4 µM | 1.3 µM | > 100 µM | – |
| COc1cc([C@@H](CC=C(C)C)OC(C)=O)c(OC)c2c1C(=O)C=CC2=O | 3.4 µM | 4.9 µM | > 100 µM | IC50 (K562): 15.3 µM; IC50 (HCT-15): 19.3 µM; IC50 (CNE): 58 µM; IC50 (L929): > 100 µM |
| CCC(=O)O[C@H](CC=C(C)C)c1cc(OC)c2c(c1OC)C(=O)C=CC2=O | 2.5 µM | 6.2 µM | 78.6 µM | – |
| CCCC(=O)O[C@H](CC=C(C)C)c1cc(OC)c2c(c1OC)C(=O)C=CC2=O | 4.3 µM | 5.1 µM | 86.3 µM | – |
| COc1cc([C@@H](CC=C(C)C)OC(=O)C(C)C)c(OC)c2c1C(=O)C=CC2=O | 2.8 µM | 3.7 µM | 69.3 µM | – |
| C/C=C/C(=O)O[C@H](CC=C(C)C)c1cc(OC)c2c(c1OC)C(=O)C=CC2=O | 1.5 µM | 3.3 µM | 74.9 µM | – |
| CCC(C)C(=O)O[C@H](CC=C(C)C)c1cc(OC)c2c(c1OC)C(=O)C=CC2=O (stereo partly specified) | 5.9 µM | 4.5 µM | 93.6 µM | – |
| COc1cc([C@@H](CC=C(C)C)OC(=O)c2ccccc2)c(OC)c2c1C(=O)C=CC2=O | 2.2 µM | 6.7 µM | > 100 µM | – |
| COc1cc([C@@H](CC=C(C)C)OC(=O)CCc2ccccc2)c(OC)c2c1C(=O)C=CC2=O | 3.7 µM | 5.9 µM | > 100 µM | – |
| COc1cc([C@@H](CC=C(C)C)OC(=O)/C=C/c2ccccc2)c(OC)c2c1C(=O)C=CC2=O | 2.4 µM | 3.9 µM | > 100 µM | – |
| COc1cc([C@@H](CC=C(C)C)OC(=O)c2ccc([N+](=O)[O-])cc2)c(OC)c2c1C(=O)C=CC2=O | 16.8 µM | 15.2 µM | > 100 µM | – |
| COc1ccc(C(=O)O[C@H](CC=C(C)C)c2cc(OC)c3c(c2OC)C(=O)C=CC3=O)cc1 | 1.4 µM | 8.3 µM | 88.3 µM | – |
| COc1ccccc1C(=O)O[C@H](CC=C(C)C)c1cc(OC)c2c(c1OC)C(=O)C=CC2=O | 4.4 µM | 21.3 µM | > 100 µM | – |
| COc1ccc(CC(=O)O[C@H](CC=C(C)C)c2cc(OC)c3c(c2OC)C(=O)C=CC3=O)cc1 | 2.3 µM | 5.5 µM | > 100 µM | – |
| COc1ccc(/C=C/C(=O)O[C@H](CC=C(C)C)c2cc(OC)c3c(c2OC)C(=O)C=CC3=O)cc1OC | 5 µM | 7.7 µM | > 100 µM | – |
| COc1cc([C@@H](CC=C(C)C)OC(=O)c2ccco2)c(OC)c2c1C(=O)C=CC2=O | 1.3 µM | 2.7 µM | > 100 µM | – |
| COc1cc([C@@H](CC=C(C)C)OC(=O)C2CCCO2)c(OC)c2c1C(=O)C=CC2=O (stereo partly specified) | 0.6 µM | 2.5 µM | > 100 µM | IC50 (K562): 11.2 µM; IC50 (HCT-15): 18.6 µM; IC50 (CNE): 20.6 µM; IC50 (L929): > 100 µM |
| COc1cc([C@@H](CC=C(C)C)OC(=O)C2CCOC2)c(OC)c2c1C(=O)C=CC2=O (stereo partly specified) | 0.2 µM | 1.1 µM | 69.4 µM | – |
| COc1cc([C@@H](CC=C(C)C)OC(=O)c2cccnc2)c(OC)c2c1C(=O)C=CC2=O | 6 µM | 17.4 µM | 91.7 µM | – |
| COc1cc([C@@H](CC=C(C)C)OC(=O)c2ccncc2)c(OC)c2c1C(=O)C=CC2=O | 1.2 µM | 6.3 µM | > 100 µM | – |
| COc1cc([C@H](O)CC=C(C)C)c(OC)c2c1C(=O)C=CC2=O | 4.1 µM | 9.2 µM | 79.6 µM | – |
| COc1ccc(OC)c2c1C(=O)C=C([C@@H](CC=C(C)C)OC(=O)C1CCCO1)C2=O (stereo partly specified) | 2.1 µM | – | – | IC50 (HCT-15): 12.7 µM; IC50 (CNE): 16.5 µM; IC50 (L929): > 100 µM |
| O=c1[nH]cc(F)c(=O)[nH]1 [FLUOROURACIL] | – | – | – | Activity (Mus musculus): 34.7%; Activity (CCRF S-180 [2]): 1.11 g; inhibition in vivo at 25 mg/kg (CCRF S-180 [3]): 46.5% |
| CC(C)=CC[C@@H](O)C1=CC(=O)c2c(O)ccc(O)c2C1=O [SHIKONIN] | 6.6 µM | – | – | IC50 (HCT-15): 7.3 µM; IC50 (CNE): 0.7 µM; IC50 (L929): 3.2 µM |

Source: ChEMBL document CHEMBL1806447, “Semi-synthesis and antitumor activity of 6-isomers of 5, 8-O-dimethyl acylshikonin derivatives” (Eur J Med Chem, 2011)
